According to ChEMBL document CHEMBL2331485, “Pyrimidoaminotropanes as potent, selective, and efficacious small molecule kinase inhibitors of the mammalian target of rapamycin (mTOR)” (J Med Chem, 2013):
pEC50, pIC50, pKi: −log10 of the molar value. Converted amounts (≈) assume the structure as drawn. The source made the active and inactive calls. The calls are words filed in the database; no cut-off is given here.

Experiments:
Canis familiaris = assay: Unbound blood clearance in iv dosed dog; format: ADME, organism-based, Canis lupus familiaris; details: in vivo
[1] = Clearance in mouse liver microsomes; format: ADME, Microsome
[2] = Half life in mouse at 1 mg/kg, iv; format: ADME, organism-based; set-up: dose 1 mg/kg, route intravenous; details: in vivo
Method in brief: (§1)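 Mouse PK used iv dosing at 1 mg/kg as a 60% PEG solution and po dosing at 5 mg/kg as a suspension in MCT. Clearance, unbound clearance, Vss, t1/2 and oral bioavailability were derived from these doses.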

Mus musculus [3] = assay: Unbound clearance in mouse at 1 mg/kg, iv; format: ADME, organism-based; set-up: dose 1 mg/kg, route intravenous; details: in vivo; method in brief: as §1
PC-3 = assay: Cytotoxicity against human PC3 cells after 4 days by CellTiter-Glo assay; details: PC-3, 96 h
[4] = Clearance in human liver microsomes; format: ADME, Microsome
Cytochrome P450 3A4 = Cytochrome P450 3A4 (Homo sapiens, UniProt P08684); assay: Time dependent inhibition of human CYP3A4 preincubated for 30 mins in presence of NADPH; format: ADME
Method in brief: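 TDI IC50 is the inhibitor concentration giving 50% loss of CYP3A4 activity after a 30 min pre-incubation with NADPH. It is reported as clean where no IC50 could be measured.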

mTORC1 = mTORC1 (Homo sapiens, UniProt P42345); assay: Inhibition of mTORC1 in human NCI-PC3 cells assessed as inhibition of p70S6K phosphorylation; format: cell-based
[5] = Cytotoxicity against human MCF7 neo/Her2 cells after 3 days by CellTiter-Glo assay; details: MCF7, 72 h
[6] = Inhibition of mTORC2 in human NCI-PC3 cells assessed as inhibition of AKT phosphorylation
[7] = Plasma protein binding in rat at 5 uM after 4 hrs by rapid equilibrium dialysis; format: ADME, cell-free; details: read-out: PPB (converted)
[8] = target: T1, Phosphatidylinositol 4,5-bisphosphate 3-kinase catalytic subunit delta isoform (Homo sapiens) (UniProt O00329); assay: Inhibition of PI3Kdelta (unknown origin) at 1 uM
T1 sequence (whole entry): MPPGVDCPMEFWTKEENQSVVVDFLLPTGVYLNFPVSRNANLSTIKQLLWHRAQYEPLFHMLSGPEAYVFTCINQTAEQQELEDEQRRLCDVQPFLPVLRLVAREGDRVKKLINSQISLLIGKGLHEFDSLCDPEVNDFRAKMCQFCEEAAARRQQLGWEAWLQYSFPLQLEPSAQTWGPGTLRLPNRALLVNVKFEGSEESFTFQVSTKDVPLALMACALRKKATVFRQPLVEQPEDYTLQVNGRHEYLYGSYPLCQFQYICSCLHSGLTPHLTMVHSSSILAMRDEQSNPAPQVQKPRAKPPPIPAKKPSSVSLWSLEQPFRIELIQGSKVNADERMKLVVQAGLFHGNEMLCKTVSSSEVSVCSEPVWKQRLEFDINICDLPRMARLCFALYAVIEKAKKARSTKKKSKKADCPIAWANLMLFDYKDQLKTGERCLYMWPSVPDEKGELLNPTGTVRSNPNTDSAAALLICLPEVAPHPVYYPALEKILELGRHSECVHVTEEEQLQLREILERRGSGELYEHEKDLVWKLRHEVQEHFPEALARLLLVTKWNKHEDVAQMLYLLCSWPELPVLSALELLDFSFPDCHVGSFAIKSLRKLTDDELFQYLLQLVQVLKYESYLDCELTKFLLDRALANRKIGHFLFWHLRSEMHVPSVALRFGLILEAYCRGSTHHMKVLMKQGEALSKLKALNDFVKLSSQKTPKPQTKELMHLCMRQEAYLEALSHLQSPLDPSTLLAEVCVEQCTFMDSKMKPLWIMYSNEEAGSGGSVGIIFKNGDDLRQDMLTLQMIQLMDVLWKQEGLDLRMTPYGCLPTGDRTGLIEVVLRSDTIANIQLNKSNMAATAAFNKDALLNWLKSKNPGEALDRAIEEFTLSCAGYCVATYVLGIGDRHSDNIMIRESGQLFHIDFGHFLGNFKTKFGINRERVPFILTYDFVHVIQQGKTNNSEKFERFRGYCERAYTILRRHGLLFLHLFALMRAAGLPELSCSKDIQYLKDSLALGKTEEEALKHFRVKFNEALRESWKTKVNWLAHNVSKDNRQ

[9] = Half life in iv dosed dog; format: ADME, organism-based, Canis lupus familiaris; details: in vivo
Mus musculus [10] = assay: Inhibition of mTORC2-mediated AKT phosphorylation in human PC3 cells xenografted in NCR mouse up to 5 mg/kg, po measured at 6 hrs; format: functional, organism-based; set-up: dose 5 mg/kg; details: PC-3
[11] = Clearance in rat liver microsomes; format: ADME, Microsome
[12] = Clearance in mouse at 1 mg/kg, iv; format: ADME, organism-based; set-up: dose 1 mg/kg, route intravenous; details: in vivo; method in brief: as §1
[13] = Plasma protein binding in mouse at 5 uM after 4 hrs by rapid equilibrium dialysis; format: ADME, cell-free; details: read-out: PPB (converted)
[14] = Antitumor activity against human MCF7-neo/Her2 xenografted in nude mouse at 12.5 mg/kg, qd measured after 14 days; format: functional; details: 336 h, read-out: TGI
[15] = Volume of distribution at steady state in mouse at 1 mg/kg, iv; format: ADME, organism-based; set-up: dose 1 mg/kg, route intravenous; details: in vivo, read-out: Vdss; method in brief: as §1
[16] = Blood clearance in iv dosed dog; format: ADME, organism-based, Canis lupus familiaris; details: whole blood
[17] = Kinetic solubility of the compound; format: physicochemical; details: for solubility kinetic: read-out: Kinetic_solubility
[18] = Plasma protein binding in human at 5 uM after 4 hrs by rapid equilibrium dialysis; format: ADME, cell-free; details: read-out: PPB (converted)
Mus musculus [19] = assay: Inhibition of mTORC1-mediated S6RP phosphorylation in human PC3 cells xenografted in NCR mouse up to 5 mg/kg, po measured at 6 hrs; format: functional, organism-based; set-up: dose 5 mg/kg; details: PC-3
[20] = Oral bioavailability in mouse at 5 mg/kg; format: ADME, organism-based; details: in vivo; method in brief: as §1
[21] = Volume of distribution at steady state in iv dosed dog; format: ADME, organism-based, Canis lupus familiaris; details: in vivo, read-out: Vdss
[22] = target: Serine/threonine-protein kinase mTOR (Homo sapiens, UniProt P42345); assay: Inhibition of human recombinant mTOR expressed in insect cells assessed as inhibition of phosphorylation of (GFP)-4-EBP1 protein after 30 mins by fluorescence resonance energy transfer assay
Mus musculus [23] = species: Mus musculus; details: NCR, NCI-PC3, 50 to 100 mg/kg
Mus musculus [24] = species: Mus musculus; details: NCR, NCI-PC3, 50 to 100 mg/kg; remark: listed apart in the source
Plasma [25] = assay: Plasma concentration in NCR nude mouse xenografted with human PC3 cells at 50 to 100 mg/kg, po measured at 6 to 10 hrs; format: ADME, organism-based, PC-3; set-up: route oral; details: in vivo
Plasma [26] = assay: Unbound plasma concentration in NCR nude mouse xenografted with human PC3 cells at 50 to 100 mg/kg, po measured at 6 to 10 hrs; format: ADME, organism-based, PC-3; set-up: route oral; details: in vivo
[27] = Antitumor activity against human MCF7-neo/Her2 xenografted in nude mouse at 37 mg/kg, qd measured after 14 days; format: functional; details: 336 h, read-out: TGI

Sequence of Cytochrome P450 3A4 (P08684 whole entry): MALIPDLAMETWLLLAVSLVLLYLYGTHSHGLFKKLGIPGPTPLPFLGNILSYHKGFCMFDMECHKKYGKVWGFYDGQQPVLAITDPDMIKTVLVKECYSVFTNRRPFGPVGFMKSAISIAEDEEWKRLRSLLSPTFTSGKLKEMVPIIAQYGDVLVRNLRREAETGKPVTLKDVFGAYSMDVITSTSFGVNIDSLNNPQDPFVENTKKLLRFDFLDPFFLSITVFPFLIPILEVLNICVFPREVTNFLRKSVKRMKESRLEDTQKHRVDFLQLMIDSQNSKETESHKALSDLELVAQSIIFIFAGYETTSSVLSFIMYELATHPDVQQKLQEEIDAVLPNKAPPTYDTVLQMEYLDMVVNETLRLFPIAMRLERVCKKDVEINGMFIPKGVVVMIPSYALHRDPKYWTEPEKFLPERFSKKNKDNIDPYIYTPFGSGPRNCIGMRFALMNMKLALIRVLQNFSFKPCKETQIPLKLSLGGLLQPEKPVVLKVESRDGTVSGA

SMILES	CLhep predicted [1]	half-life [2]	CL free (Mus musculus [3])	pEC50 (PC-3)	CLhep predicted [4]	pIC50 (Cytochrome P450 3A4)	pEC50 [5]	pIC50 [6]	fraction unbound at 4 h, 5 µM [7]	CLhep predicted [11]	clearance [12]	fraction unbound at 4 h, 5 µM [13]	Vd [15]	Kinetic_solubility [17]	fraction unbound at 4 h, 5 µM [18]	bioavailability [20]	solubility kinetic [17]	also measured
CCNC(=O)Nc1ccc(-c2nc3c(c(N4CCOC[C@@H]4C)n2)C[C@@H]2CC[C@H]3N2C2COC2)cc1	51 mL/min/kg	2 h	38 mL/min/kg	7.54	14 mL/min/kg	< 5.00	7.12	8.47	0.24	27 mL/min/kg	4.8 mL/min/kg	0.13	0.53 L/kg	soluble	0.15	82%		CL free (Canis familiaris): 44 mL/min/kg; pIC50 (mTORC1): 8.57; inhibition [8]: 51%; half-life [9]: 3.1 h; inhibition (Mus musculus [10]): Active; inhibition in vivo at 12.5 mg/kg [14]: 57%; clearance [16]: 6 mL/min/kg; inhibition (Mus musculus [19]): Active; Vd [21]: 3 L/kg; pKi [22]: 8.82
CCNC(=O)Nc1ccc(-c2nc3c(c(N4CCOC[C@@H]4C)n2)CN(C2COC2)CC3)cc1				6.10		5.60	5.92										40 µM (≈ 18.1 µg/mL)	
CCNC(=O)Nc1ccc(-c2nc3c(c(N4CCOC[C@@H]4C)n2)C[C@@H]2CC[C@H]3N2C(=O)COC)cc1	69 mL/min/kg	0.82 h	134 mL/min/kg	7.33	17 mL/min/kg		7.44	8.66	0.21	31 mL/min/kg	9.38 mL/min/kg	0.07	0.66 L/kg	soluble	0.27	47%		
CCNC(=O)Nc1ccc(-c2nc3c(c(N4CCOC[C@@H]4C)n2)C[C@@H]2CC[C@H]3N2S(C)(=O)=O)cc1	49 mL/min/kg	1.02 h	342 mL/min/kg	7.60	11 mL/min/kg	5.30	7.33	8.80	0.1	26 mL/min/kg	17.8 mL/min/kg	0.05	1.59 L/kg	soluble	0.14	53%		
CCNC(=O)Nc1ccc(-c2nc3c(c(N4CCOC[C@@H]4C)n2)[C@H]2CC[C@@H](C3)N2C)cc1	42 mL/min/kg	0.8 h	207 mL/min/kg	6.99	12 mL/min/kg		7.01	8.41	0.73	18 mL/min/kg	67 mL/min/kg	0.32	4.5 L/kg		0.62	114%	> 75 µM	inhibition (Mus musculus [23]): Active; inhibition (Mus musculus [24]): Active; concentration (Plasma [25]): > 1000 nM; Cp(f) (Plasma [26]): > 320 nM
CCNC(=O)Nc1ccc(-c2nc3c(c(N4CCOC[C@@H]4C)n2)C[C@@H]2CC[C@H]3N2C)cc1	50 mL/min/kg	1.3 h	165 mL/min/kg	7.43	14 mL/min/kg		7.08	8.68	0.32	22 mL/min/kg	24 mL/min/kg	0.14	1.5 L/kg	soluble		133%		
CCNC(=O)Nc1ccc(-c2nc3c(c(N4CCOC[C@@H]4C)n2)C[C@@H]2CC[C@H]3N2C(C)(C)C(=O)NC)cc1				7.89			7.77	9.22						soluble				
CCNC(=O)Nc1ccc(-c2nc3c(c(N4CCOC[C@@H]4C)n2)C[C@@H]2CC[C@H]3N2C(C)=O)cc1	42 mL/min/kg	1.2 h	200 mL/min/kg	7.80	15 mL/min/kg		7.21	8.70	0.16	24 mL/min/kg	4.62 mL/min/kg	0.02	0.54 L/kg	soluble	0.16	40%		
CCNC(=O)Nc1ccc(-c2nc3c(c(N4CCOC[C@@H]4C)n2)[C@@H]2CC[C@H](C3)N2C2COC2)cc1				6.24			6.01	7.35									> 75 µM	
CCNC(=O)Nc1ccc(-c2nc3c(c(N4CCOC[C@@H]4C)n2)[C@H]2CC[C@@H](C3)N2C2COC2)cc1				6.74		< 5.00	6.57	7.54									> 75 µM	
CCNC(=O)Nc1ccc(-c2nc3c(c(N4CCOC[C@@H]4C)n2)[C@H]2CC[C@@H](C3)N2S(C)(=O)=O)cc1				6.59		5.30	6.09	7.74									> 75 µM	
CCNC(=O)Nc1ccc(-c2nc3c(c(N4CCOC[C@@H]4C)n2)[C@H]2CC[C@@H](C3)N2C(C)=O)cc1				6.74		5.14	6.34	7.52									> 75 µM	
CCNC(=O)Nc1ccc(-c2nc3c(c(N4CCOC[C@@H]4C)n2)C[C@H]2CC[C@@H]3N2C)cc1				6.91			6.31	7.80						soluble				
CCNC(=O)Nc1ccc(-c2nc3c(c(N4CCOC[C@@H]4C)n2)[C@H]2CC[C@@H](C3)N2CC)cc1				6.84			6.74	8.49									> 75 µM	
CCNC(=O)Nc1ccc(-c2nc3c(c(N4CCOC[C@@H]4C)n2)CCN(C2COC2)C3)cc1 [RG-7603]			100 mL/min/kg															pIC50 (PC-3): 6.57; pIC50 [5]: 6.25; inhibition in vivo at 37 mg/kg [27]: 60%
CCNC(=O)Nc1ccc(-c2nc3c(c(N4CCOC[C@@H]4C)n2)[C@@H]2CC[C@H](C3)N2C)cc1	58 mL/min/kg	1.07 h	53 mL/min/kg	6.82	15 mL/min/kg		6.80	8.17	0.8	28 mL/min/kg	34 mL/min/kg	0.54	2.6 L/kg		0.81	82%	> 75 µM	
